Test results: ChEMBL document CHEMBL1140308, “A new synthetic agent with potent but selective cytotoxic activity against cancer” (2005)

Assays:
Assay type in all cases: functional
[1] = tested on: HL-60; test: Concentration required to inhibit the growth of human leukemia cancer HL-60 cell line by 50% after 120 hours; determined by MTT assay; conditions: HL-60, 120 h
Procedure, shortened: (§1)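 Cells (A549, HCT-116, SK-MEL-2 in DMEM; HL-60, MCF-7 in RPMI 1640; 10% FBS) seeded at 1000-1500/well, six wells per concentration, and precultured 1 day. Added 2 µM working solution and 10-fold serial dilutions, or vehicle. MTT read at 544 nm after 120 h at 37 °C, with T0 reference plates. GI50 is 50% of control growth; ≥3 independent runs.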

[2] = tested on: HL-60; test: Concentration required to cause lethality in human leukemia cancer HL-60 cell line by 50% after 120 hours; determined by MTT assay; conditions: HL-60, 120 h
Procedure, shortened: (§2)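 Cells (DMEM for HCT-116, SK-MEL-2, A549; RPMI 1640 for HL-60, MCF-7; 10% FBS) were seeded at 1000-1500 per well and precultured 1 day. Methanesulfonate-salt drug was added as 10-fold serial dilutions from a 2 μM working solution, six wells per concentration. MTT absorbance was read at 544 nm after 120 h at 37 °C against T0 plates. LC50 is 50% reduction of initial cell number; values are the mean of ≥3 independent determinations.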

[3] = tested on: HCT-116; test: Concentration required to inhibit the growth of human colon cancer HCT116 cell line by 50% to initial after 120 hours; determined using MTT assay; conditions: HCT-116, 120 h
[4] = tested on: A549; test: Concentration required to inhibit human […] lung cancer A549 cell growth by 50% after 120 hours; determined by MTT assay; conditions: A549, 120 h; procedure, shortened: as §1
[5] = tested on: SK-MEL-2; test: Concentration required to inhibit the growth of human malenoma cancer SK-MEL-2 cell line by 50% after 120 hours; determined by MTT assay; conditions: SK-MEL-2, 120 h; procedure, shortened: as §1
[6] = tested on: MCF7; test: Concentration required to inhibit the growth of human breast cancer MCF-7 cell line by 50% after 120 hours; determined by MTT assay; conditions: MCF7, 120 h; procedure, shortened: as §1
[7] = tested on: SK-MEL-2; test: Concentration required to cause lethality in human malenoma cancer SK-MEL-2 cell line by 50% after 120 hrs; determined by MTT assay; conditions: SK-MEL-2, 120 h; procedure, shortened: as §2
[8] = tested on: MCF7; test: Concentration required to cause lethality in human breast cancer MCF-7 cell line by 50% after 120 hours; determined by MTT assay; conditions: MCF7, 120 h; procedure, shortened: as §2
[9] = tested on: HCT-116; test: Concentration required to cause lethality in human colon cancer HCT116 cell line by 50% after 120 hours; determined by MTT assay; conditions: HCT-116, 120 h; procedure, shortened: as §2
[10] = tested on: A549; test: Concentration required to cause lethality in human […] lung cancer A549 cell line by 50% after 120 hours; determined by MTT assay; conditions: A549, 120 h; procedure, shortened: as §2
[11] = tested on: A549; test: Concentration required for inhibition of human […] lung cancer A549 cell growth by 50%, after 120 hours; determined by MTT assay; conditions: A549, 120 h; procedure, shortened: as §1

Row | SMILES | GI50 [1] | CC50 ([2]; read-out: LC50 (the source's name)) | GI50 [3] | GI50 [4] | GI50 [5] | GI50 [6] | LC50 [7] | LC50 [8] | LC50 [2] | LC50 [9] | LC50 [10] | GI50 [11]
1 | CN(C)CCN1C(=O)c2cccc3cc([N+](=O)[O-])cc(c23)C1=O [MITONAFIDE] | 45 nM | 400 nM | 250 nM | 65 nM | 150 nM | 245 nM | – | – | – | – | – | –
2 | COc1ccc2nc3cc(Cl)ccc3c(NCCCN3CCN(CCCNc4ccc5ncn6c7ccccc7c(=O)c4c56)CC3)c2c1 | 400 nM | – | 3.8 nM | 8 nM | 300 nM | 400 nM | > 1000 nM | > 1000 nM | > 1000 nM | > 1000 nM | > 1000 nM | –
3 | Nc1cc2c3c(cccc3c1)C(=O)N(CCCN1CCN(CCCNc3ccc4ncn5c6ccccc6c(=O)c3c45)CC1)C2=O | 5 nM | – | 2.2 nM | – | 15 nM | 32 nM | 750 nM | > 1000 nM | 450 nM | 80 nM | 100 nM | 2.5 nM
4 | O=C1c2cccc3cc([N+](=O)[O-])cc(c23)C(=O)N1CCCN1CCN(CCCNc2ccc3ncn4c5ccccc5c(=O)c2c34)CC1 | 3.5 nM | – | 0.5 nM | 0.6 nM | 4 nM | 3.2 nM | 60 nM | > 1000 nM | 33 nM | 32 nM | 35 nM | –
5 | CN(CCCNc1ccc2ncn3c4ccccc4c(=O)c1c23)CCCN1C(=O)c2cccc3cc([N+](=O)[O-])cc(c23)C1=O | 120 nM | – | 8 nM | 25 nM | 150 nM | 50 nM | > 1000 nM | > 1000 nM | 500 nM | 220 nM | 500 nM | –
